19 molecules from ChEMBL document CHEMBL3243972, “Analogues of ornithine as inhibitors of ornithine decarboxylase. New deductions concerning the topography of the enzyme's active site” (J Med Chem, 1978) can be followed below.

Activity calls are given as the source filed them. No cut-off for these calls is given here.

The Kd is the free concentration of one partner at which half of the binding sites on the other are occupied at equilibrium, for simple one-to-one binding. Low readings indicate a tighter complex, high ones a looser complex. The Ki is a measure of affinity in units of concentration, obtained from inhibition or displacement. What is called inhibition is the share of the control response that was lost under treatment.

Data set [1] in a line: Binding affinity to pyridoxal-phosphate.
The target in data set [2] is T1, Ornithine decarboxylase (Rattus norvegicus, UniProt P09057).
T1 sequence (P09057 whole entry): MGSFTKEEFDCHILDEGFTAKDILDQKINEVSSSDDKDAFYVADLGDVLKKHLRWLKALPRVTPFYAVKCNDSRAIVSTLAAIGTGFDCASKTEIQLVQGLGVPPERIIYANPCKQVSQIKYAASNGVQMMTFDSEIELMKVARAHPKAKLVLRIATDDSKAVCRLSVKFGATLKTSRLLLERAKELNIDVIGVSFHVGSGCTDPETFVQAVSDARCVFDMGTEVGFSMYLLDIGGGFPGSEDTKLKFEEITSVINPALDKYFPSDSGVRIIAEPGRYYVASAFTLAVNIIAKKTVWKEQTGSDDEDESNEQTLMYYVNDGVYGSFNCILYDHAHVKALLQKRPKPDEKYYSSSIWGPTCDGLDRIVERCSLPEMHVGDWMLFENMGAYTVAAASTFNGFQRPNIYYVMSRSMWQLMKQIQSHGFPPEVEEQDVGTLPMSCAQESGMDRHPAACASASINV
The data set is described as follows: Competitive inhibition of ornithine decarboxylase in rat HTC cells using DL-[1-14C]ornithine as substrate after 1 hr by dixon plot analysis. The data set is classed as cell-based. Put shortly:
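HTC hepatoma cell ODC; sodium phosphate pH 7.1 assay with PLP 0.1 µmol, DTT 5 µmol, DL-[1-14C]ornithine 0.043 µmol, L-ornithine 0.8 µmol, final 0.95 mL; enzyme added to start; 14CO2 measured after 1 h at 37 °C. KI from Dixon plots, or for some values from ID50 at ornithine equal to KM, taking KI = ID50/2.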

The target of data set [3] is T2, Ornithine decarboxylase (Bos taurus, UniProt P27117).
T2 sequence (P27117 whole entry): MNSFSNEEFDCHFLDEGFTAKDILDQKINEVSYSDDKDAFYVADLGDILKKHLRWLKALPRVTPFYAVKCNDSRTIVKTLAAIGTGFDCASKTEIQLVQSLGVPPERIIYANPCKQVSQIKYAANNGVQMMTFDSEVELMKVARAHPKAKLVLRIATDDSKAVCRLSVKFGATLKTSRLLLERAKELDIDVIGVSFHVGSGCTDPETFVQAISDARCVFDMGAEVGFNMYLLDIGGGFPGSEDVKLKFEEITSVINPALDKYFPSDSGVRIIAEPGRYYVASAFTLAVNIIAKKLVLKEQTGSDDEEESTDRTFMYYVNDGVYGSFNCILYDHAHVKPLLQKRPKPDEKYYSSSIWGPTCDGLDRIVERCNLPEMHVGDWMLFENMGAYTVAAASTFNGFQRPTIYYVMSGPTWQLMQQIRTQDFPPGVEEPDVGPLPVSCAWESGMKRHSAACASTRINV
Description: Competitive inhibition of bull prostate ornithine decarboxylase using DL-[1-14C]ornithine as substrate after 1 hr by dixon plot analysis. Set-up: species or system Prostate gland. Put shortly: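 Bull prostate ODC purified ~fourfold: homogenized at 4 °C in Tris-HCl 10 mM pH 7.2, sucrose, EDTA, DTT 5 mM, PLP 0.1 mM; 20000g and 105000g spins, 20–50% (NH4)2SO4 cut, dialysis. Assay in 0.95 mL Tris-HCl pH 7.2 with PLP 0.1 µmol, DTT 5 µmol, DL-[1-14C]ornithine 0.043 µmol, L-ornithine 0.8 µmol; 14CO2 counted after 1 h at 37 °C; KI from Dixon plots, least-squares fit.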

Data set [4] addresses T1, Ornithine decarboxylase. The data set is described as follows: Competitive inhibition of rat liver ornithine decarboxylase using DL-[1-14C]ornithine as substrate after 1 hr by dixon plot analysis. Put shortly: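 ODC from livers of rats given thioacetamide 18 h before sacrifice, ~tenfold purified by acid treatment at pH 4.6. Incubation: sodium phosphate pH 7.1, PLP 0.1 µmol, DTT 5 µmol, DL-[1-14C]ornithine 0.043 µmol plus L-ornithine 0.8 µmol in 0.95 mL; 14CO2 release after 1 h at 37 °C; KI from Dixon plots by least-squares fit.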

The target in data set [5] is T3, Ornithine decarboxylase (Rattus norvegicus) (UniProt P09057).
T3 sequence (whole entry): T1 sequence (P09057 whole entry)
Description: Inhibition of rat prostate ornithine decarboxylase at 10 mM. Conditions: Prostate gland.

In data set [6] the target is T3, Ornithine decarboxylase (Rattus norvegicus). The data set is described as follows: Competitive inhibition of rat liver ornithine decarboxylase using DL-[1-14C]ornithine as substrate at 0.25 mM after 1 hr by dixon plot analysis.
Data set [7] deals with Ornithine decarboxylase (Bos taurus). The data set is described as follows: Inhibition of bull prostate ornithine decarboxylase.
Data set [8] deals with T3, Ornithine decarboxylase (Rattus norvegicus). The data set is described as follows: Competitive inhibition of rat liver ornithine decarboxylase using DL-[1-14C]ornithine as substrate at 4 mM after 1 hr by dixon plot analysis.
Data set [9] has the same target. The data set is described as follows: Competitive inhibition of rat liver ornithine decarboxylase using DL-[1-14C]ornithine as substrate at 1 mM after 1 hr by dixon plot analysis.
Data set [10] has the same target. The data set is described as follows: Competitive inhibition of ornithine decarboxylase in rat HTC cells using DL-[1-14C]ornithine as substrate at 1 mM after 1 hr by dixon plot analysis. The data set is classed as cell-based.
In data set [11] the target is T1, Ornithine decarboxylase. Description: Competitive inhibition of Sprague-Dawley rat prostate ornithine decarboxylase using DL-[1-14C]ornithine as substrate by liquid scintillation counting analysis. Details: species or system Prostate gland.

In [1], `C[C@](N)(CCCN)C(=O)O` came in with a Kd of 2350 µM. Besides, the Ki in [2] (read-out: Ki) worked out at 20 µM; in [3], 20 µM; in data set [4], 19 µM.

In the case of `C[C@@](N)(CCCN)C(=O)O`, the Ki in data set [2] (read-out: Ki) was 1050 µM; in [3], 1000 µM; in data set [4], 1300 µM.

As for `NCCCC(N)c1nnn[nH]1` (centres undefined), the Ki was 140 µM in [2] (read-out: Ki), 70 µM in data set [3] and 120 µM in data set [4].

Consider `N[C@H]1CC[C@](N)(C(=O)O)CC1`, for which the Ki in data set [2] (read-out: Ki) and in [4] was 70 µM each time.

On to `NCCC[C@@H](N)C(=O)O`, for which, in data set [5], the inhibition was found to be 25%.

Consider `N[C@H]1CC[C@@](N)(C(=O)O)CC1`, for which the inhibition result in data set [6] was “inactive”.

In data set [1], `CNCCCC(C)(N)C(=O)O` (racemic) registered a Kd of 5360 µM. In addition, the Ki in data set [3] came out at 740 µM; in [4] it was 500 µM.

Consider `CC(N)(CCCN)C(=O)O` (racemic), for which the Ki in data set [2] (read-out: Ki) and in data set [4] was 40 µM throughout.

With `NC/C=C/C(N)C(=O)O` (racemic), the Ki in data set [7] is 4400 µM.

Take `CC(N)(CCCCN)C(=O)O` (racemic): in [8], the inhibition entry is “inactive”.

Consider `CC(N)(CCN)C(=O)O` (racemic), for which the inhibition result in data set [8] was “inactive”.

On to `CN(C)CCCC(C)(N)C(=O)O` (racemic), for which, in data set [9], the inhibition result was “inactive”.

On to `NCCC(O)C(N)C(=O)O` (racemic), for which, in data set [10], the inhibition result was “inactive”.

Consider `NCCCC(N)(CO)C(=O)O` (racemic), for which the inhibition entry in [9] was “inactive”.

Consider `CC(N)(CCCNCCCN)C(=O)O` (racemic; 3), for which the Kd in [1] is 900 µM. Further, the Ki entry was “Not Active” in data set [2] (htc) and 4400 µM in [3].

In data set [3], `CC(N)(CCCNCCCN)C(=O)O` (racemic; 8) came in with a Ki of 5500 µM.

Turning to `NCCC[C@H](N)C(=O)O` [ORNITHINE], binding in [1] was put at a Kd of 1250 µM.

Regarding `NCCCCN` [PUTRESCINE], binding in [1] was put at a Kd of 800 µM.

Take `NCCCCNCCCN` [SPERMIDINE]: the affinity in data set [1], expressed as Kd, was 700 µM. Besides, the inhibitory constant (Ki) in [11] is 2700 µM; in data set [3], 3000 µM.
